Activity calls are given as the source filed them. The calls are words filed in the database; no cut-off is given here.
Key:
Homo sapiens [1] = species on record: Homo sapiens; assay: Selectivity ratio of Ki for human kappa opioid receptor to Ki for human mu opioid receptor
Homo sapiens [2] = species on record: Homo sapiens; assay: Selectivity ratio of Ki for human kappa opioid receptor to Ki for human delta opioid receptor
[3] = biological target: T1, Kappa-type opioid receptor (Homo sapiens, UniProt P41145); assay: Displacement of [3H]U69593 from human kappa opioid receptor expressed in CHO cells after 60 mins by scintillation counting; format: cell-based
Mu-type opioid receptor [4] = biological target: T2, Mu-type opioid receptor (Homo sapiens, UniProt P35372); assay: Antagonist activity at human mu opioid receptor expressed in CHO cells assessed as inhibition of DAMGO-induced [35S]GTPgammaS binding relative to control; format: functional, cell-based
How it was run: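 Human μ-receptor CHO membranes (7.5 μg) were incubated with twelve compound concentrations plus 200 nM DAMGO and 0.080 nM [35S]GTPγS. Nonspecific binding was set with 10 μM GTPγS. Read by filtration and scintillation counting.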

Homo sapiens [5] = species on record: Homo sapiens; assay: Selectivity ratio of Ki for human mu opioid receptor to Ki for human delta opioid receptor
[6] = biological target: T3, Delta-type opioid receptor (Homo sapiens, UniProt P41143); assay: Antagonist activity at human delta opioid receptor expressed in CHO cells assessed as inhibition of […]-induced [35S]GTPgammaS binding; format: functional, cell-based
Mu-type opioid receptor [7] = biological target: T2, Mu-type opioid receptor; assay: Displacement of [3H]DAMGO from human mu opioid receptor expressed in CHO cells after 60 mins by scintillation counting; format: cell-based
Mu-type opioid receptor [8] = biological target: T2, Mu-type opioid receptor; assay: Antagonist activity at human mu opioid receptor expressed in CHO cells assessed as inhibition of DAMGO-induced [35S]GTPgammaS binding; format: functional, cell-based
[9] = biological target: T3, Delta-type opioid receptor; assay: Agonist activity at human delta opioid receptor expressed in CHO cells by [35S]GTPgammaS binding assay relative to control; format: functional, cell-based
How it was run: (§1)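 [35S]GTPγS binding (0.080 nM final) on membranes from CHO cells stably expressing human δ (10 μg), μ (7.5 μg) or κ (15 μg) receptors. Twelve compound concentrations were tested in 50 mM Tris-HCl pH 7.4 with 3 mM MgCl2, 0.2 mM EGTA, 3 μM GDP and 100 mM NaCl, for 60 min at 30 °C. Nonspecific binding was set with 10 μM GTPγS. Samples were filtered and counted. Emax was taken relative to basal (0%). Values are mean ± S.E.M., ≥3 experiments in triplicate.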

[10] = biological target: T3, Delta-type opioid receptor; assay: Antagonist activity at human delta opioid receptor expressed in CHO cells assessed as inhibition of […]-induced [35S]GTPgammaS binding relative to control; format: functional, cell-based
[11] = biological target: T1, Kappa-type opioid receptor; assay: Antagonist activity at human kappa opioid receptor expressed in CHO cells assessed as inhibition of […]-induced [35S]GTPgammaS binding relative to control; format: functional, cell-based
[12] = biological target: T1, Kappa-type opioid receptor; assay: Antagonist activity at human kappa opioid receptor expressed in CHO cells assessed as inhibition of […]-induced [35S]GTPgammaS binding; format: functional, cell-based
[13] = biological target: T1, Kappa-type opioid receptor; assay: Agonist activity at human kappa opioid receptor expressed in CHO cells by [35S]GTPgammaS binding assay relative to control; format: functional, cell-based; how it was run: as §1
[14] = biological target: T3, Delta-type opioid receptor; assay: Displacement of [3H]naltrindole from human delta opioid receptor expressed in CHO cells after 3 hrs by scintillation counting; format: cell-based
Mu-type opioid receptor [15] = biological target: T2, Mu-type opioid receptor; assay: Agonist activity at human mu opioid receptor expressed in CHO cells by [35S]GTPgammaS binding assay relative to control; format: functional, cell-based; how it was run: as §1

T3 sequence (P41143 whole entry): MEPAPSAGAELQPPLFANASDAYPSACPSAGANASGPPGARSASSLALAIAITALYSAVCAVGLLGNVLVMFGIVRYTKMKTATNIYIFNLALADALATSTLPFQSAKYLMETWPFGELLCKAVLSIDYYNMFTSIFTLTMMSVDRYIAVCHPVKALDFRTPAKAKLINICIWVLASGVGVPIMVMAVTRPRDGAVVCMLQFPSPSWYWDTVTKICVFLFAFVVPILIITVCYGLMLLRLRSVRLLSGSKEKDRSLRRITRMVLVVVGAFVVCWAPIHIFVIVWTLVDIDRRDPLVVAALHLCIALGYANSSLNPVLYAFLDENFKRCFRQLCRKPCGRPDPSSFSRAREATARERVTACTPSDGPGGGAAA
T1 sequence (P41145 whole entry): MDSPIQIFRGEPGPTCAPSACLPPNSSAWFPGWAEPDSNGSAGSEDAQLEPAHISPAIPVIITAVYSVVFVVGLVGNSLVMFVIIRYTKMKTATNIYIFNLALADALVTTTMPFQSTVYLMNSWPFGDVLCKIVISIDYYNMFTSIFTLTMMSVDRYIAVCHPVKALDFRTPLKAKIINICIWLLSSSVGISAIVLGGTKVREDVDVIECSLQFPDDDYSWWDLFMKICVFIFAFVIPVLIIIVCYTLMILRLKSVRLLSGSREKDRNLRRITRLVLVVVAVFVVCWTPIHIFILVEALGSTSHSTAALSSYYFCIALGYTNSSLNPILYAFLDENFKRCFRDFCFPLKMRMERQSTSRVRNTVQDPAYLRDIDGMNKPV
T2 sequence (P35372 whole entry): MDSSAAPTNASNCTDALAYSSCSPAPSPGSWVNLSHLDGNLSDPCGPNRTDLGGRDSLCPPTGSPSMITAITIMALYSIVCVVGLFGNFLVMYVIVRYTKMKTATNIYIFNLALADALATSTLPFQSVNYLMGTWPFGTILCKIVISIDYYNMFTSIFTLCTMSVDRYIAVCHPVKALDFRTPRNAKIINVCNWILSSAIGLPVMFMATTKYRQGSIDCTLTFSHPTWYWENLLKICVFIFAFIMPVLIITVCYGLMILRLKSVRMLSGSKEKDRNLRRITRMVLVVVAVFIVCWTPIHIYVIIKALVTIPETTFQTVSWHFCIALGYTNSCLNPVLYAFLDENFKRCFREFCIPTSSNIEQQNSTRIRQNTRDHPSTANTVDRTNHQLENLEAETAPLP

SMILES	Ratio Ki (Homo sapiens [1])	Ratio Ki (Homo sapiens [2])	Ki [3]	Imax (Mu-type opioid receptor [4])	Ratio Ki (Homo sapiens [5])	IC50 [6]	Ki (Mu-type opioid receptor [7])	IC50 (Mu-type opioid receptor [8])	Emax [9]	Imax [10]	Imax [11]	IC50 [12]	Emax [13]	Ki [14]	Emax (Mu-type opioid receptor [15])
Cc1cc(O)cc(C)c1C[C@@H](C(=O)N1Cc2ccccc2C[C@H]1C(=O)O)N(C)C	> 4.3	> 3740	–	–	–	–	–	–	–	–	–	–	–	–	–
Cc1cc(O)cc(C)c1C[C@@H](C(=O)N1Cc2ccccc2C[C@H]1C(=O)OC1=C2O[C@H]3[C@@H](O)C=C[C@H]4[C@H]5CC(C=C1)C2[C@]43CCN5C)N(C)C (stereo partly drawn)	11	7.5	12 nM	97%	1.5	1.7 nM	1.1 nM	13 nM	-4.9%	120%	99%	3100 nM	2.6%	1.6 nM	0.43%
Cc1cc(O)cc(C)c1C[C@@H](C(=O)N1Cc2ccccc2C[C@H]1C(=O)NCCC(=O)OC1=C2O[C@H]3[C@@H](O)C=C[C@H]4[C@H]5CC(C=C1)C2[C@]43CCN5C)N(C)C (stereo partly drawn)	–	–	–	69%	–	–	–	–	–	120%	inactive	–	41%	–	14%
Cc1cc(O)cc(C)c1C[C@@H](C(=O)N1Cc2ccccc2C[C@H]1C(=O)NCCC(=O)O)N(C)C	> 2.2	–	–	–	–	–	–	–	–	–	–	–	–	–	–
